Source: PubChem (several laboratories)
MEKK3 PB1 HTS: modulators of MEKK3-MEK5 PB1 binding, primary screen, biochemical, wildtype MEKK3, multiplex bead flow cytometry, Alexa488-MEK5 | Mitogen-activated protein kinase kinase kinase 3 (Homo sapiens), Q99759 | binding response (% of control), % at 10 µM | bead-based flow cytometry, Alexa488-MEK5 binding to MEKK3; actives lie on both sides; 0 = blocked by unlabeled MEK5, 100 = vehicle | hit rate 1.4% among 290,000;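 active = binding response more than 3 SD above or below the average of its plate-row segment, actives on both sides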;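 note: Alexa488 bead fluorescence after subtracting the streptavidin-only scavenger bead signal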
Target sequence (Q99759 whole entry, looked up): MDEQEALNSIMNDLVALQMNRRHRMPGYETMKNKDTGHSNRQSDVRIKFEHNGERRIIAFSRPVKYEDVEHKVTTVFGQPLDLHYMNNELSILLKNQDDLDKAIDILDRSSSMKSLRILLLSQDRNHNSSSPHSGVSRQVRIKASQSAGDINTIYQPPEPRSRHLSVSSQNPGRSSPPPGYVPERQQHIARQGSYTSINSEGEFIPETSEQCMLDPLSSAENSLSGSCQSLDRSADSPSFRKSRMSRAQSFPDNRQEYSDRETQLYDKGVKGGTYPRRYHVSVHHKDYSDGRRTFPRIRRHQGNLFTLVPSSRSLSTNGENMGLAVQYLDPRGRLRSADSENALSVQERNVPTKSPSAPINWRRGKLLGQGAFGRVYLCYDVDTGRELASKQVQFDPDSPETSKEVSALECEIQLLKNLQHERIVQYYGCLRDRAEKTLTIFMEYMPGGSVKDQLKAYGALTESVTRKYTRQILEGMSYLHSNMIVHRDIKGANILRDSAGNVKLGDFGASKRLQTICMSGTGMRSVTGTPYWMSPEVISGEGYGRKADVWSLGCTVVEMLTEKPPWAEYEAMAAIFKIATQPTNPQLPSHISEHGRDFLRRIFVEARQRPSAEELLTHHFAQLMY
MEKK2mut PB1 HTS: MEK5 binding signal on mutant MEKK2 PB1, primary screen, biochemical, multiplex bead flow cytometry, Alexa488-MEK5. Alexa488-MEK5 binding to MEKK2 mutant. percent response, % at 10 µM. hit rate 0.35% among 290,000. AID 1530, 2009; in the data active = percent response above about 24%, passing the limit was not always enough
FID counter: compounds displacing fluorescent DNA intercalator, primary screen, artefact control for HCV NS3 helicase inhibitor project, biochemical, FID fluorescence; DNA fluorescent intercalator displacement; inhibition, % at 7.9 µM; hit rate 0.17% among 290,000; AID 1845, 2009; in the data active = inhibition above about 37%;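 note: higher means more ethidium bromide displaced from hairpin DNA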
T cruzi repl: inhibitors of intracellular T. cruzi growth, primary screen, luminescence, NIH3T3 host cells; T. cruzi beta-gal in NIH3T3, 90 h; inhibition, % (test concentration not listed); hit rate 1.4% among 300,000; AID 1885, 2009;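 active = mean inhibition across valid replicates above about 55%, limit read from the data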;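 note: signal also drops with host cell toxicity which is not excluded here; higher percent means less beta-gal luminescence so fewer parasites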
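System: NIH/3T3 fibroblasts plus reporter T. cruzi. Medium: DMEM plus 2% FBS. Probe or stimulus: 5000 reporter trypomastigotes per well. Compound: single 50 nL compound addition per well in DMSO. Incubation: co-culture of at least 90 h after 3 h attachment. Detection: GalScreen β-gal luminescence, detergent lysis, 60 min. Evaluation: parasite load inhibition, %.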
MEKK2wt PB1 HTS: modulators of MEK5 binding to wildtype MEKK2, primary screen, biochemical, multiplex bead flow cytometry, Alexa488-MEK5; Alexa488-MEK5 binding to MEKK2 WT; actives lie on both sides; binding response (% of control), % at 10 µM; hit rate 1.1% among 290,000; in the data active = binding response below about 67% or above about 130%
HCV NS3 hel inh: inhibitors of HCV NS3 helicase, primary screen, biochemical, Cy5 molecular beacon fluorescence. hit rate 0.56% among 290,000. AID 1800, 2009. Hepatitis C virus NS3 helicase. inhibition, % at 10.9 µM. NS3 helicase DNA unwinding;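 active = inhibition above the mean of all tested compounds plus 3 SD, set per campaign, cut at about 35% in these data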
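Assay system – hepatitis C virus NS3 helicase domain fragment enzyme · Buffer or medium – MOPS pH 6.5, MgCl2, DTT, Tween20, BSA · Reagent – Cy5/quencher beacon DNA duplex and ATP to start · Compound – single 10.9 µM dose · Timing – 1 h at 25 °C · Technique – Cy5 beacon fluorescence read at start and 1 h · Measure – % inhibition of unwinding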
MEKK2wt confirm: modulators of MEK5 binding to wildtype MEKK2, confirmation, biochemical, single concentration, multiplex bead flow cytometry. shares compounds with MEKK3 PB1 HTS. Alexa488-MEK5 binding to MEKK2 WT; actives lie on both sides. binding response (% of control), % at 10 µM. hit rate 2.4% among 5,900; in the data active = binding response below about 16% or above about 210%; inactive = in between
MEKK2mut-MEK5: mutant MEKK2 PB1-MEK5 binding signal retest – biochemical, single concentration, multiplex bead flow cytometry, confirmation | AID 1893, 2009 | percent response, % at 10 µM | shares compounds with MEKK3 PB1 HTS | hit rate 2% among 5,900 | Alexa488-MEK5 binding to MEKK2 mutant; in the data active = percent response mostly above about 71%, no sharp cut-off; inactive = mostly below about 38%;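 note: higher means compound restores mutant binding toward wildtype level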
MEKK3 confirm: MEKK3 wild-type PB1 binding to MEK5, inhibitors, confirmation, biochemical, bead multiplex flow cytometry, single concentration, wildtype; shares compounds with MEKK3 PB1 HTS; Alexa488-MEK5 binding to MEKK3; hits give low values; binding response (% of control), % at 10 µM; hit rate 1.8% among 5,900; AID 1894, 2009;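 active = binding response below 72% of control, or above a set upper limit, though filed actives all read lower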;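 note: lower values mean stronger disruption of MEK5 binding to MEKK3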
A number is an active result; . = inactive; / = not tested or not shown; [ ] = another dose, or the depositor's remark. Shown are actives, neighbours in structure and some others; about 4.1% of the full set was active somewhere.

SMILES | MEKK3 PB1 HTS | MEKK2mut PB1 HTS | FID counter | T cruzi repl | MEKK2wt PB1 HTS | HCV NS3 hel inh | MEKK2wt confirm | MEKK2mut-MEK5 | MEKK3 confirm
CS(=O)(=O)N1CCN(c2ccccc2NC(=O)Cc2ccc(Cl)cc2)CC1 | 2.0[inhibitor] | . | . | . | 2.0[inhibitor] | . | . | . | .
CCCCCC(=O)N1CC2(CC(c3cccc(NC(=O)CC(c4ccccc4)c4ccccc4)c3)=NO2)C[C@@H]1C(N)=O (stereo partly drawn) | 81.0[inhibitor] | . | / | . | . | / | . | . | .
C(=C\c1nc(-c2cccnc2)no1)/c1ccccc1 | 3.0[inhibitor] | . | . | . | 6.0[inhibitor] | . | . | . | .
O=C(/C=C/c1cccc([N+](=O)[O-])c1)N1CCN(c2ccc(F)cc2)CC1 | 133 | . | . | . | . | . | . | . | .
COc1ccc(/C=N/S(=O)(=O)CCc2ccccc2)c(OC)c1 | 69[inhibitor] | . | . | . | . | . | . | . | .
O=C(O)c1ccc(Nc2cc(Cl)c3nonc3c2[N+](=O)[O-])cc1 | . | . | . | . | . | . | / | / | /
Cc1noc(C)c1CS(=O)(=O)c1ccc([N+](=O)[O-])cc1 | . | . | . | . | . | . | / | / | /
Cc1nc(Br)c(Br)c(C)c1Br | . | . | . | . | . | . | / | / | /
COc1ccc(NC(=O)C(c2cc3c(cc2[N+](=O)[O-])OCO3)N2CCN(C=O)CC2)cc1 (stereo not drawn) | 2.0[inhibitor] | . | . | . | 3.0[inhibitor] | . | . | . | .
CCCCCOc1ccc(/C(C)=N/NC2=NCCN2)cc1 | . | . | . | . | 148 | . | . | . | .
Cc1cc(C)c(S(=O)(=O)c2cccc(Cl)c2)c(=O)[nH]1 | . | . | . | . | . | . | / | / | /
NC1=NC[C@H](Cc2ccccc2)N1CCCCC1CCCCC1 | . | . | / | . | 151 | / | . | . | .
O=C(COc1ccccc1)Nc1ccc(-c2ccc(N3CCOCC3)nn2)cc1 | / | / | / | . | / | / | / | / | /
CC(=O)c1ccc(NC(=S)Nc2ccc3[nH]c(=O)[nH]c3c2)cc1 | 5.0[inhibitor] | . | . | . | 7.0[inhibitor] | . | . | . | .
O=C(COc1ccc(F)cc1)Nc1ccccc1N1CCOCC1 | / | / | / | . | / | / | / | / | /
CC1(C)Oc2ccc(C(=O)N/N=C/c3ccc(O)cc3)cc2NC1=O | . | . | . | . | . | . | / | / | /
O=C(CN1C(=O)CCSc2ccc(S(=O)(=O)N3CCCC3)cc21)Nc1ccccc1 | . | . | . | . | . | . | / | / | /
Cc1ccc(S(=O)(=O)NCCCCCC(=O)Nc2c(C)n(C)n(-c3ccccc3)c2=O)cc1 | . | . | . | . | . | . | / | / | /
CC(C)CC(NC(=O)C(COC(C)(C)C)NC(=O)C(Cc1ccc(O)cc1)NC(=O)C(CO)NC(=O)C(Cc1c[nH]c2ccccc12)NC(=O)C(Cc1cnc[nH]1)NC(=O)C1CCC(=O)N1)C(=O)N[C@@H](CCCN=C(N)N)C(=O)N1CCCC1C(=O)NNC(N)=O (stereo partly drawn) | . | . | / | / | . | / | / | / | /
OCC1(CCOc2ccccc2)CCN(CC2=Cc3cc(Cl)ccc3OC2)CC1 | . | . | . | . | 153 | . | . | . | .
C(=N\Nc1nc2ccccc2[nH]1)/c1ccncc1 | . | . | . | . | . | . | / | / | /
N#CNC(=Nc1cccc(F)c1)SCc1cccc(F)c1 | 136.0 | . | . | . | . | . | . | . | .
Cc1c(C)c2ccc(OCC(=O)Nc3ccc(S(N)(=O)=O)cc3)c(C)c2oc1=O | . | . | . | . | . | . | / | / | /
COc1cc(C(C(=O)NC(C)(C)C)N(Cc2ccc3c(c2)OCO3)C(=O)c2cnccn2)cc(OC)c1OC (stereo not drawn) | 40.0[inhibitor] | . | . | . | . | . | . | . | .
C=CCNC(=S)N/N=C(\C)c1cc(OC)c(OC)c(OC)c1 | 137 | . | . | . | . | . | . | . | .
SMILES | MEKK3 PB1 HTS | MEKK2mut PB1 HTS | FID counter | T cruzi repl | MEKK2wt PB1 HTS | HCV NS3 hel inh | MEKK2wt confirm | MEKK2mut-MEK5 | MEKK3 confirm
COc1ccc(-c2noc(CCC(=O)Nc3ccc(C)c(C)c3)n2)cc1 | 0.0[inhibitor] | . | . | . | -7.0[inhibitor] | . | . | . | .
Cc1ccc2sc(N(CCCN(C)C)C(=O)c3ccc(Br)s3)nc2c1C | 140.0 | 218.0 | 46.0 | 69.7 | 479.0 | . | . | . | .
COCCn1c(=NC(=O)C(C)(C)C)sc2cc([N+](=O)[O-])ccc21 | 72.0[inhibitor] | . | . | . | . | . | . | . | .
Cc1cc(C(=O)N2CCC(Cc3ccccc3)CC2)c(C)o1 | . | . | . | . | . | . | / | / | /
Cc1ccc(N(CC(=O)N2CCCCCC2)S(C)(=O)=O)cc1Cl | . | . | . | . | . | . | / | / | /
CCOC(=O)C(=CNc1ccc(NC2=NCC(C)S2)cc1)C(=O)OCC (stereo not drawn) | 138 | . | . | . | . | . | . | . | .
COc1ccc(C(=O)C2CCCN(C(=O)c3cc(C)nc(C)n3)C2)cc1OC (stereo not drawn) | 129 | . | . | . | . | . | . | . | .
C=CCn1c(=S)sc2c(=O)[nH]cnc21 | 133 | . | . | . | . | . | . | . | .
CCCCOC(=O)c1ccc(NC(=O)C(=O)NCc2ccco2)cc1 | 136 | . | . | . | . | . | . | . | .
CCOC(=O)C(=NC1CCS(=O)(=O)C1)NNc1cc(Cl)ccc1Cl (stereo not drawn) | . | . | . | . | . | . | / | / | /
O=C(NCCCSc1ccccc1)c1cc(Br)ccc1O | . | . | . | . | . | . | / | / | /
CN(C)C(=O)c1ccc(Oc2ccc(C(=O)N(C)C)cc2)cc1 | 66[inhibitor] | . | . | . | . | . | . | . | .
CCn1ncc(N2CCOCC2)c(Cl)c1=O | . | . | . | . | . | . | / | / | /
O=C(c1ccoc1)N1CCC2(CC1)Oc1ccc(Cl)cc1C(=O)C21CC(c2cccnc2)=NO1 (stereo not drawn) | . | . | / | . | . | / | / | / | /
